Measurements pooled from the literature.
Each line is one published result; the experiments were not run side by side.
Organism: Mycobacterium tuberculosis
Effect on: microbial growth

Structure (SMILES)	test	system	conditions	MIC
C[C@H]1COC2(CCN(c3nc(=O)c4cc(C(F)(F)F)cc([N+](=O)[O-])c4s3)CC2)O1	resazurin	H37RV	–	< 0.39 µM
O=[N+]([O-])c1cn2c(n1)OC[C@@H](OCc1ccc(N3CCCCC3)nc1)C2	–	H37RV	–	0.4 to 0.8 µg/mL
C=CCOc1cc(O)cc(O)c1C(=O)[C@@H](C)CC	broth dilution	H37RV	–	100 µg/mL
O=C1C(=NNc2nc(-c3ccccc3)cs2)C(N=Cc2ccccc2Cl)=NN1c1ccccc1	resazurin	H37RV	5 days	51.5 µM
CC1SC2(CCCCC2)N(NC(=O)c2[nH]c3ccc(Cl)cc3c2-c2ccccc2)C1=O (stereo not drawn)	–	ATCC27294 H37RV	–	250 µM
Cc1ccc(CN2CC[C@]34OC[C@H](C(C)C)N3C(=O)CC[C@@H]4C2)cc1	–	H37RV	–	1.66 µM
COC(=O)c1cc(-c2cccc(NC(=S)Nc3cccc(Cl)c3)c2)on1	–	ATCC27294 H37RV	7 days	4 µg/mL
Cc1ccn2c(C(=O)NCc3ccc(S(F)(F)(F)(F)F)cc3)c(C)nc2c1	–	H37RV	5 days	0.25 µM
CC1CC(C)(C)CC2(C1)SCC(=O)N2NC(=O)c1[nH]c2ccc(Cl)cc2c1-c1ccccc1 (stereo not drawn)	–	ATCC27294 H37RV	–	500 µM
COC(=O)c1cc(-c2cccc(NC(=S)NC3CCCCC3)c2)on1	–	ATCC27294 H37RV	7 days	2 µg/mL
CC1=NN(CNc2ccc(O)cc2)C(=O)C1=NNn1c(-c2ccccc2)nc2ccccc2c1=O	resazurin	H37RV	–	53.5 µM
Cc1cc(=O)[nH]n1C(=O)c1ccc(-n2c(C)ccc2C)cc1	broth dilution	H37RV	21 days	2 µg/mL
Cc1c(Cc2cccc(Cl)c2)c(=O)n2c([nH]c3ccccc32)c1C#N	broth dilution	H37RV	–	> 128 µg/mL
O=C1C(=NNc2nc(-c3ccccc3)cs2)C(N=Cc2cccc(Cl)c2)=NN1c1ccccc1	resazurin	H37RV	5 days	12.9 µM
C[C@@H]1CN(c2nc(=O)c3cc(C(F)(F)F)cc(C#N)c3s2)[C@@H](C)CN1CC1CCCCC1	resazurin	H37RV	–	> 2 µM
NNC(=O)c1ccncc1	–	H37RV	–	0.05 µg/mL
OCN(CO)c1nc(N(CO)CO)nc(N(CO)CO)n1	–	H37RV	7 days	8 to 16 µg/mL
O=[N+]([O-])c1ccc(/C(O)=C/C(=S)S)cc1	–	ATCC27294 H37RV	8 days	7.8 µg/mL
NNC(=O)c1ccncc1	–	–	–	0.03 µg/mL
COC(=O)c1cc(-c2cccc(NC(=S)Nc3ccc([N+](=O)[O-])cc3)c2)on1	–	ATCC27294 H37RV	7 days	2 µg/mL
Cc1ccc(C)n1-c1ccc(-c2nnc(-c3ccc(Br)cc3)[nH]2)cc1	broth dilution	H37RV	21 days	2 µg/mL
CO[C@H]1/C=C/O[C@@]2(C)Oc3c(C)c(O)c4c(O)c(c(/C=N/N5CCN(C)CC5)c(O)c4c3C2=O)NC(=O)/C(C)=C\C=C\[C@H](C)[C@H](O)[C@@H](C)[C@@H](O)[C@@H](C)[C@H](OC(C)=O)[C@@H]1C	broth dilution	–	–	0.4 µg/mL
COC(=O)c1cc(-c2cccc(NC(=S)Nc3ccc(Cl)cc3)c2)on1	–	ATCC27294 H37RV	7 days	1 µg/mL
COc1nc2ccc(Br)cc2cc1[C@@H](c1ccccc1)[C@@](O)(CCN(C)C)c1cccc2ccccc12	resazurin	H37RV	14 days	0.51 µM
CO/N=C(\C(=O)N[C@@H]1C(=O)N2C(C(=O)O)=C(COC(C)=O)CS[C@H]12)c1csc(N)n1	resazurin	H37RA	14 days	16 µg/mL
[H]/N=C(/N)N[C@H]1[C@H](O)[C@@H](O)[C@H](O[C@@H]2O[C@@H](C)[C@](O)(C=O)[C@H]2O[C@@H]2O[C@@H](CO)[C@H](O)[C@@H](O)[C@@H]2NC)[C@@H](N/C(N)=N\[H])[C@@H]1O	–	H37RV	–	1.1 µg/mL

Structure (SMILES)	test	system	conditions	MIC
O=C1C(=NNc2nc(-c3ccccc3)cs2)C(N=Cc2ccc(Cl)cc2)=NN1c1ccccc1	resazurin	H37RV	–	25 µg/mL
O=c1nc(N2CCN(CC3CCCCC3)CC2)sc2c([N+](=O)[O-])cc(C(F)(F)F)cc12	resazurin	H37RV	–	0.002 µM
Cc1c(Cc2ccc(F)cc2F)c(=O)n2c([nH]c3ccccc32)c1C#N	broth dilution	H37RV	–	1 µg/mL
CN(CC[C@H](N)CC(=O)N[C@H]1C=C[C@H](n2ccc(N)nc2=O)O[C@@H]1C(=O)O)C(=N)N	–	H37RA	–	> 50 µM
CC(C)CC=CC=CC(=O)NC(CC(N)=O)C(=O)NC1C(=O)NC(c2ccc(O)cc2)C(=O)NC(CCCN)C(=O)NC(C(C)O)C(=O)NC(c2ccc(O)cc2)C(=O)NC(c2ccc(O)cc2)C(=O)NC(C(C)O)C(=O)NC(Cc2ccccc2)C(=O)NC(CCCN)C(=O)NC(c2ccc(OC3OC(CO)C(O)C(O)C3OC3OC(CO)C(O)C(O)C3O)cc2)C(=O)NC(C(C)O)C(=O)NC(c2ccc(O)cc2)C(=O)NCC(=O)NC(CC(C)C)C(=O)NC(C)C(=O)NC(c2ccc(O)c(Cl)c2)C(=O)OC1C(N)=O (stereo not drawn)	–	H37RV	14 days	6.25 to 12.5 µg/mL
O=C(Nc1ccc2c(c1)OC(F)(F)O2)Nc1ccc(Cl)c(C(F)(F)F)c1	–	H37RV	–	2 µM
CCCCCCC/C=C\[C@H](O)C#CC#C[C@@H](O)CC	resazurin	ATCC27294 H37RV	7 days	50.2 µg/mL
CC[C@@H](CO)NCCN[C@@H](CC)CO	–	ATCC27294 H37RV	7 days	1 µg/mL
CC(C)[C@H]1CO[C@]23CCN(Cc4ccc(C(F)(F)F)cc4)C[C@H]2CCC(=O)N13	resazurin	H37RV	7 days	0.13 µM
CC1CCCC2(C1)SCC(=O)N2NC(=O)c1[nH]c2ccc(Cl)cc2c1-c1ccccc1 (stereo not drawn)	–	ATCC27294 H37RV	–	16 µM
CC1=NN(CNc2c(O)c(S(=O)(=O)O)cc3ccccc23)C(=O)C1=NNn1c(-c2ccccc2)nc2ccccc2c1=O	resazurin	H37RV	–	20.9 µM
COC(=O)c1cc(-c2cccc(NC(=O)Nc3ccc(Cl)c(C(F)(F)F)c3)c2)on1	–	ATCC27294 H37RV	7 days	> 64 µg/mL
O=C(CNS(=O)(=O)c1ccc([N+](=O)[O-])cc1[N+](=O)[O-])N1CCN(C(c2ccc(F)cc2)c2ccc(F)cc2)CC1	–	ATCC27294 H37RV	–	25 µg/mL
C=C[C@@H](O)C#CC#C[C@@H](O)/C=C\CCCCCCC	resazurin	ATCC27294 H37RV	7 days	26.7 µg/mL
COC(=O)c1cc(-c2cccc(NC(=O)Nc3ccccc3)c2)on1	–	ATCC27294 H37RV	7 days	4 µg/mL
Cc1cn2c(C(=O)NCc3ccc(S(F)(F)(F)(F)F)cc3)c(C)nc2s1	–	H37RV	5 days	0.4 µM
C[C@H]1c2cccc(O)c2C(=O)C2=C(O)[C@]3(O)C(=O)C(C(N)=O)=C(O)[C@@H](N(C)C)[C@@H]3[C@@H](O)[C@@H]21	resazurin	H37RA	14 days	1 µg/mL
O=C1C(=NNc2nc(-c3ccccc3)cs2)C(N=Cc2ccccc2)=NN1c1ccccc1	resazurin	H37RV	–	6.25 µg/mL
CC(C)(C)C1CCC2(CC1)SCC(=O)N2NC(=O)c1[nH]c2ccc(Cl)cc2c1-c1ccccc1 (stereo not drawn)	–	ATCC27294 H37RV	–	16 µM
Cc1ccc(C)n1-c1ccc(-c2nnc(-c3ccccc3Cl)[nH]2)cc1	broth dilution	H37RV	21 days	8 µg/mL
O=C(C1CCCN(S(=O)(=O)c2ccccc2[N+](=O)[O-])C1)N1CCN(C(c2ccc(F)cc2)c2ccc(F)cc2)CC1 (stereo not drawn)	–	ATCC27294 H37RV	–	> 25 µg/mL
NNC(=O)c1ccncc1	–	W4	–	0.14 µM
COC(=O)c1cc(-c2cccc(NC(=S)Nc3ccccc3)c2)on1	–	ATCC27294 H37RV	7 days	2 µg/mL
Cc1ccc(C)n1-c1ccc(C(=O)NNC=O)cc1	broth dilution	H37RV	21 days	4 µg/mL
C[C@H]1COc2c(N3CCN(C)CC3)c(F)cc3c(=O)c(C(=O)O)cn1c23	resazurin	H37RA	14 days	0.12 µg/mL
